What was measured:
[1] = Cmax in CD1 nu/nu mouse xenografted with human HCT116 cells at 50 mg/kg, po qd for 3 weeks; type: ADME, organism-based, HCT-116; parameters: dose 50 mg/kg, route oral; conditions: in vivo
In short: (§1)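 HCT116 cells (5 × 10^6 per mouse) injected subcutaneously into the right flank of CD1 nu/nu mice. Once tumors reached ~325 mm3, mice were randomized into groups of 12 and dosed orally for 21 days, once daily (qd) or biweekly (biw). Vehicle was 40% v/v PEG-400 plus 25% w/v HPβCD at 20 μL/g.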

[2] = Cmax in CD1 nu/nu mouse xenografted with human HCT116 cells at 525 mg/kg, po administered biweekly for 3 weeks; type: ADME, organism-based, HCT-116; parameters: dose 525 mg/kg, route oral; conditions: in vivo; in short: as §1
[3] = AUC (0 to 24 hrs) in CD1 nu/nu mouse xenografted with human HCT116 cells at 50 mg/kg, po qd for 3 weeks; type: ADME, organism-based, HCT-116; parameters: time < 24 hr, dose 50 mg/kg, route oral; conditions: in vivo
In short: (§2)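 HCT116 cells (5 × 10^6/mouse) injected sc into right flank of CD1 nu/nu mice; at ~325 mm3 tumors, randomized into groups of 12. Oral dosing 21 days, once daily or biweekly, in 40% v/v PEG-400 and 25% w/v HPβCD at 20 μL/g. […] Tumor size by caliper.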

[4] = AUC (0 to 24 hrs) in CD1 nu/nu mouse xenografted with human HCT116 cells at 150 mg/kg, po qd for 3 weeks; type: ADME, organism-based, HCT-116; parameters: time < 24 hr, dose 150 mg/kg, route oral; conditions: in vivo; in short: as §2
[5] = AUC (0 to 24 hrs) in CD1 nu/nu mouse xenografted with human HCT116 cells at 200 mg/kg, po qd for 3 weeks; type: ADME, organism-based, HCT-116; parameters: time < 24 hr, dose 200 mg/kg, route oral; conditions: in vivo; in short: as §2
[6] = AUC (0 to 24 hrs) in CD1 nu/nu mouse xenografted with human HCT116 cells at 525 mg/kg, po administered biweekly for 3 weeks; type: ADME, organism-based, HCT-116; parameters: time < 24 hr, dose 525 mg/kg, route oral; conditions: in vivo; in short: as §2
Mus musculus [7] = experiment: Unbound Cmin in 3 week po dosed CD1 nu/nu mouse xenografted with human HCT116 cells after 24 hrs; type: ADME, organism-based, HCT-116; conditions: in vivo
[8] = Plasma clearance in CD-1 mouse at 5 mg/kg, iv; type: ADME, organism-based; parameters: dose 5 mg/kg, route intravenous
In short: (§3)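 Intravenous dosing at 5 (mouse), 2 (rat), 0.5 (dog) and 0.5 (monkey) mg/kg. Plasma clearance, steady-state volume of distribution and half-life derived from the plasma profile.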

[9] = Half life in CD-1 mouse at 5 mg/kg, iv; type: ADME, organism-based; parameters: dose 5 mg/kg, route intravenous; conditions: in vivo; in short: as §3
[10] = Oral bioavailability in CD-1 mouse at 10 mg/kg; type: ADME, organism-based; conditions: in vivo
[11] = Plasma protein binding in CD-1 mouse at 2 uM; type: ADME, cell-free; conditions: read-out: PPB (converted)
In short: (§4)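 Plasma protein binding measured in mouse, rat, dog and monkey plasma at 2 μM compound.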

[12] = Half life in Sprague-Dawley rat at 2 mg/kg, iv; type: ADME, organism-based; parameters: dose 2 mg/kg, route intravenous; conditions: in vivo; in short: as §3
Rattus norvegicus = experiment: Dose normalized AUC in Sprague-Dawley rat at 4 mg/kg, po; type: ADME, organism-based; parameters: dose 4 mg/kg, route oral; conditions: in vivo
In short: (§5)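 Oral exposure, dose-normalized (μM·h·kg/mg), from a PK study also run with iv dosing (rat 2 mg/kg iv, 4 mg/kg po; monkey 0.5 mg/kg iv, 1 mg/kg po). Plasma clearance, Vdss, half-life and oral bioavailability also derived.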

[13] = Plasma protein binding in Sprague-Dawley rat at 2 uM; type: ADME, cell-free; conditions: read-out: PPB (converted); in short: as §4
Canis familiaris = experiment: Dose normalized AUC in beagle dog at 1 mg/kg, po; type: ADME, organism-based, Canis lupus familiaris; parameters: dose 1 mg/kg, route oral; conditions: in vivo
[14] = Plasma protein binding in beagle dog at 2 uM; type: ADME, cell-free, Canis lupus familiaris; conditions: read-out: PPB (converted); in short: as §4
[15] = Volume of distribution at steady state in rhesus monkey at 0.5 mg/kg, iv; type: ADME, organism-based, Macaca mulatta; parameters: dose 0.5 mg/kg, route intravenous; conditions: in vivo, read-out: Vdss; in short: as §3
Rhesus monkey = experiment: Dose normalized AUC in rhesus monkey at 1 mg/kg, po; type: ADME, organism-based, Macaca mulatta; parameters: dose 1 mg/kg, route oral; conditions: in vivo; in short: as §5
[16] = Oral bioavailability in rhesus monkey at 1 mg/kg; type: ADME, organism-based, Macaca mulatta; conditions: in vivo
[17] = Plasma protein binding in rhesus monkey at 2 uM; type: ADME, cell-free, Macaca mulatta; conditions: read-out: PPB (converted); in short: as §4
[18] = Drug metabolism in human hepatocytes assessed as glucuronide conjugate level; type: ADME, cell-based, Hepatocyte
[19] = Drug metabolism in human hepatocytes assessed as carboxylic acid level; type: ADME, cell-based, Hepatocyte
[20] = Drug metabolism in human hepatocytes assessed as glucose conjugate level; type: ADME, cell-based, Hepatocyte
Mus musculus [21] = experiment: Inhibition of HDAC in CD1 nu/nu mouse tumor xenografted with human HCT116 cells assessed as plasma drug level causing increase in H2BK5 acetylation at 67 mg/kg, po tid after 24 hrs by ELISA; type: functional, HCT-116
Mus musculus [22] = experiment: Inhibition of HDAC in CD1 nu/nu mouse tumor xenografted with human HCT116 cells assessed as plasma drug level causing increase in H2BK5 acetylation at 67 mg/kg, po tid after 72 hrs by ELISA; type: functional, HCT-116
Mus musculus [23] = experiment: Inhibition of HDAC in CD1 nu/nu mouse tumor xenografted with human HCT116 cells assessed as plasma drug level causing increase in H2BK5 acetylation at 100 mg/kg, po bid after 8 hrs by ELISA; type: functional, HCT-116
Mus musculus [24] = experiment: Inhibition of HDAC in CD1 nu/nu mouse tumor xenografted with human HCT116 cells assessed as plasma drug level causing increase in H2BK5 acetylation at 100 mg/kg, po bid after 24 hrs by ELISA; type: functional, HCT-116
Mus musculus [25] = experiment: Inhibition of HDAC in CD1 nu/nu mouse tumor xenografted with human HCT116 cells assessed as plasma drug level causing increase in H2BK5 acetylation at 100 mg/kg, po bid after 48 hrs by ELISA; type: functional, HCT-116
[26] = Plasma clearance in Sprague-Dawley rat at 2 mg/kg, iv; type: ADME, organism-based; parameters: dose 2 mg/kg, route intravenous; in short: as §3
Mus musculus [27] = experiment: Inhibition of HDAC in CD1 nu/nu mouse tumor xenografted with human HCT116 cells assessed as plasma drug level causing increase in H2BK5 acetylation at 67 mg/kg, po tid after 1 hr by ELISA; type: functional, HCT-116
HCT-116 = experiment: cells; type: functional, Homo sapiens
in vivo [28] = conditions: CD1 nu/nu, mouse, po, 50 mg/kg
in vivo [29] = conditions: CD1 nu/nu, mouse, po, 100 mg/kg
in vivo [30] = conditions: CD1 nu/nu, mouse, po, 875 mg/kg

SMILES: Nc1ccc(-c2cccs2)cc1NC(=O)c1ccc(N2CCC3(CC2)CNC(=O)O3)nc1
- Cmax [1]: 3.5 µM
- Cmax [2]: 56.8 µM
- AUC at 24 h [3]: 40 µM·h
- AUC at 24 h [4]: 208 µM·h
- AUC at 24 h [5]: 371 µM·h
- AUC at 24 h [6]: 808 µM·h
- fCmin (Mus musculus [7]): 48 nM
- clearance [8]: 27 mL/min/kg
- half-life [9]: 2 h
- bioavailability [10]: 82%
- fraction unbound at 2 µM [11]: 0.015
- half-life [12]: 4.2 h
- AUC/dose (Rattus norvegicus): 3 µM·kg·h/mg
- fraction unbound at 2 µM [13]: 0.002
- AUC/dose (Canis familiaris): 0.3 µM·kg·h/mg
- fraction unbound at 2 µM [14]: 0.024
- Vd [15]: 7.8 L/kg
- AUC/dose (Rhesus monkey): 1.8 µM·kg·h/mg
- bioavailability [16]: 100%
- fraction unbound at 2 µM [17]: 0.016
- Drug metabolism [18]: metabolite_notdetected
- Drug metabolism [19]: metabolite_notdetected
- Drug metabolism [20]: metabolite_notdetected
- INH (Mus musculus [21]): 1.5 µM
- INH (Mus musculus [22]): 0.3 µM
- INH (Mus musculus [23]): 9.9 µM
- INH (Mus musculus [24]): 0.4 µM
- INH (Mus musculus [25]): 0.3 µM
- clearance [26]: 3.6 mL/min/kg
- INH (Mus musculus [27]): 14.9 µM
- GI25 (HCT-116): 50 nM
- GI75 (HCT-116): 188 nM
- GI90 (HCT-116): 367 nM
- concentration at 24 h (in vivo [28]): 0.9 µM
- concentration at 24 h (in vivo [29]): 0.5 µM
- concentration at 24 h (in vivo [30]): 19.3 µM
